Experimental findings from ChEMBL document CHEMBL3414471 (J Med Chem, 2015) are described below.

Data set [1] has as its target T1, 5-hydroxytryptamine receptor 2C (Homo sapiens, UniProt P28335).
T1 sequence (P28335 whole entry): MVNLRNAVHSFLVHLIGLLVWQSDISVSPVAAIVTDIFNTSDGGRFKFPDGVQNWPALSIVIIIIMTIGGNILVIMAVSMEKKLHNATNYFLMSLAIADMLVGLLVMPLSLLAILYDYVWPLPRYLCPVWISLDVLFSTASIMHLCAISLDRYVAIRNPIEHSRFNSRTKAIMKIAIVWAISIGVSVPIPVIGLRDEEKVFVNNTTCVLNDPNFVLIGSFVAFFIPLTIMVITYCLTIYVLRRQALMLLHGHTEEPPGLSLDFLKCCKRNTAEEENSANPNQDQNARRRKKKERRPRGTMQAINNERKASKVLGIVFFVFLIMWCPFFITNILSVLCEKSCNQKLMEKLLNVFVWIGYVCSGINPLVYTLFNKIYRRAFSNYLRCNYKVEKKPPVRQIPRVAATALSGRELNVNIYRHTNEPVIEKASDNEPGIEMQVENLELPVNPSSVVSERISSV
Nature of the data set: Agonist activity at human 5-HT2C receptor expressed in HEK293 cells assessed as calcium flux by FLIPR assay. In kind it is functional, cell-based. A general note: Calcium flux is commonly read through the fluorescence of an indicator in the cells.

Data set [2] concerns the target T2, 5-hydroxytryptamine receptor 2C (Homo sapiens) (UniProt P28335).
T2 sequence (whole entry): T1 sequence (P28335 whole entry)
Nature of the data set: Agonist activity at human 5-HT2C receptor expressed in HEK293 cells assessed as calcium flux by FLIPR assay relative to 5-HT. In kind it is functional, cell-based. The method in brief:
(§1)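 Flp-In-293 cells stably expressing human 5-HT2A, 5-HT2B or 5-HT2C-INI; grown 24–48 h in DMEM/10% dialyzed FBS, plated on poly-L-Lys at 12000 cells/well in 1% dialyzed FBS for 24 h. Loaded 1 h at 37 °C with calcium dye in HBSS, 20 mM Hepes pH 7.40, 2.5 mM probenecid.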

Data set [3] has as its target T3, 5-hydroxytryptamine receptor 2B (Homo sapiens, UniProt P41595). Briefly: Agonist activity at human 5-HT2B receptor expressed in HEK293 cells assessed as calcium flux by FLIPR assay. In kind it is functional, cell-based.
Data set [4] addresses T3, 5-hydroxytryptamine receptor 2B. Nature of the data set: Agonist activity at human 5-HT2B receptor expressed in HEK293 cells assessed as calcium flux by FLIPR assay relative to 5-HT. In kind it is functional, cell-based. In a few lines:
as §1

Data set [5] has as its target 5-hydroxytryptamine receptor 2A (Homo sapiens, UniProt P28223). Nature of the data set: Agonist activity at human 5-HT2A receptor expressed in HEK293 cells assessed as calcium flux at 10 uM by FLIPR assay. In kind it is functional, cell-based. In a few lines: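 Flp-In-293 cells stably expressing human 5-HT2A, 5-HT2B or 5-HT2C-INI, grown in DMEM with 10% dialyzed FBS, then plated for 24 h in 1% dialyzed FBS. Cells were loaded 1 h at 37 °C with calcium dye in Hepes-buffered HBSS, pH 7.40, containing 2.5 mM probenecid. FLIPR read 10 s baseline, then 120 s after drug addition.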

A short description of data set [6]: Permeability from apical to basolateral side in human Caco2 cells at pH 7.4. In kind it is ADME, cell-based. The conditions noted are these: caco-2, pH 7.4. The method in brief:
(§2)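 Caco-2 monolayer permeability measured A–B and B–A in pH 7.4 buffer, reported as ×10−6 cm/s; A–B/B–A ratio derived from these.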

The nature of data set [7]: Permeability from basolateral to apical side in human Caco2 cells at pH 7.4. In kind it is ADME, cell-based. The conditions noted are these: caco-2, pH 7.4. The method in brief: as §2
(In general: Passage across Caco-2 layers is used to estimate intestinal permeability.)

Data set [8] is described as follows: Efflux ratio of permeability from apical to basolateral side over basolateral to apical side in human Caco2 cells at pH 7.4. In kind it is ADME, cell-based. The settings on record: caco-2, pH 7.4.
For data set [9], the system named is Liver microsome. Nature of the data set: Metabolic stability in human liver microsomes. In kind it is ADME. In a few lines:
(§3)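 Incubation with human or CD-1 mouse liver microsomes for 1 h; stability expressed as % parent compound remaining.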
Background: Liver microsomes are vesicles of endoplasmic reticulum, rich in cytochrome P450 enzymes.

Data set [10] deals with Liver. Nature of the data set: Metabolic stability in mouse liver microsomes. In kind it is ADME. In a few lines: as §3
Data set [11] has as its target CYP3A (Homo sapiens, UniProt P08684+P20815+P24462+Q9HB55). Briefly: Inhibition of human CYP3A using midazolam as substrate at 10 uM. In kind it is ADME. The settings on record: probe midazolam. In a few lines: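 Human liver microsomes, test compound at 10 µM, midazolam as CYP3A substrate; percent inhibition reported; run by a contract lab.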
The target in data set [12] is CYP2D6 (Homo sapiens, UniProt P10635). Nature of the data set: Inhibition of human CYP2D6 using dextromethorphan as substrate at 10 uM. The settings on record: probe dextromethorphan. In kind it is ADME.
The target of data set [13] is CYP2C9 (Homo sapiens, UniProt P11712). Nature of the data set: Inhibition of human CYP2C9 using diclofenac as substrate at 10 uM. In kind it is ADME. The conditions noted are these: probe diclofenac.
Data set [14] addresses CYP2C19 (Homo sapiens, UniProt P33261). Nature of the data set: Inhibition of human CYP2C19 using omeprazole as substrate at 10 uM. The conditions noted are these: probe omeprazole. In kind it is ADME.
The target in data set [15] is T4, CYP2B6 (Homo sapiens, UniProt P20813).
T4 sequence (P20813 whole entry): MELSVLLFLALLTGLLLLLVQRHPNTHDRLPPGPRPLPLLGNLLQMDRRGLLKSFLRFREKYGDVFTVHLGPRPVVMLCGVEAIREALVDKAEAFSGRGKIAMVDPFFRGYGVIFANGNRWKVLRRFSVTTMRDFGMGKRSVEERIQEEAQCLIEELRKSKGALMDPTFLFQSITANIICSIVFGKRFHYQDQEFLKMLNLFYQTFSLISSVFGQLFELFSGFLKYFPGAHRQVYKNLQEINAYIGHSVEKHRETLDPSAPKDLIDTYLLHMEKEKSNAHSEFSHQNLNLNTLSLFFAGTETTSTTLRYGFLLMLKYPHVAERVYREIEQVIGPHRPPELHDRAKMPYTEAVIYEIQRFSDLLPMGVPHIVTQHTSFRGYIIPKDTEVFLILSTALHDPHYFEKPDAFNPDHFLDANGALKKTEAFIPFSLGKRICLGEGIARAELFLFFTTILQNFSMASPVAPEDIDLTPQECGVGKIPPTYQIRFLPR
Nature of the data set: Inhibition of human CYP2B6 using bupropion as substrate at 10 uM. In kind it is ADME. The settings on record: probe bupropion.

The target of data set [16] is Voltage-gated inwardly rectifying potassium channel KCNH2 (Homo sapiens, UniProt Q12809). Nature of the data set: Inhibition of human ERG channel expressed in CHO cells by patch clamp method. In kind it is cell-based.
Data set [17] deals with Salmonella typhimurium. Nature of the data set: Mutagenic activity in Salmonella typhimurium TA98 at 10 to 100 uM by ames test. In kind it is toxicity, organism-based. The conditions noted are these: salmonella enterica subsp. enterica serovar typhimurium. In a few lines:
(§4)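 Ames fluctuation test in Salmonella strains TA98, TA100, TA1535 and TA1537, with and without S9, at 10, 50 and 100 µM; scored negative or positive.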

For data set [18], the system named is Salmonella typhimurium. Briefly: Mutagenic activity in Salmonella typhimurium TA98 at 10 to 100 uM by ames test in presence of S9 mixture. In kind it is toxicity, organism-based. The conditions noted are these: salmonella enterica subsp. enterica serovar typhimurium. The method in brief: as §4
For data set [19], the system named is Salmonella typhimurium. Briefly: Mutagenic activity in Salmonella typhimurium TA100 at 10 to 100 uM by ames test. In kind it is toxicity, organism-based. The conditions noted are these: salmonella enterica subsp. enterica serovar typhimurium. In a few lines: as §4
Data set [20] has as its system Salmonella typhimurium. Nature of the data set: Mutagenic activity in Salmonella typhimurium TA100 at 10 to 100 uM by ames test in presence of S9 mixture. In kind it is toxicity, organism-based. The conditions noted are these: salmonella enterica subsp. enterica serovar typhimurium. The method in brief: as §4
Data set [21] deals with Salmonella typhimurium. Nature of the data set: Mutagenic activity in Salmonella typhimurium TA1535 at 10 to 100 uM by ames test. In kind it is toxicity, organism-based. The conditions noted are these: salmonella enterica subsp. enterica serovar typhimurium. The method in brief:
as §4

For data set [22], the system named is Salmonella typhimurium. Briefly: Mutagenic activity in Salmonella typhimurium TA1535 at 10 to 100 uM by ames test in presence of S9 mixture. In kind it is toxicity, organism-based. The conditions noted are these: salmonella enterica subsp. enterica serovar typhimurium. The method in brief:
as §4

Data set [23] has as its system Salmonella typhimurium. Nature of the data set: Mutagenic activity in Salmonella typhimurium TA1537 at 10 to 100 uM by ames test. In kind it is toxicity, organism-based. The conditions noted are these: salmonella enterica subsp. enterica serovar typhimurium. The method in brief: as §4
In data set [24] the test system is Salmonella typhimurium. Briefly: Mutagenic activity in Salmonella typhimurium TA1537 at 10 to 100 uM by ames test in presence of S9 mixture. In kind it is toxicity, organism-based. The conditions noted are these: salmonella enterica subsp. enterica serovar typhimurium. In a few lines:
as §4

Data set [25] can be described thus: Drug uptake in CD1 mouse brain at 10 mg/kg, ip after 0.5 hrs. In kind it is ADME, organism-based. Details: dose 10 mg/kg, route intraperitoneal. The conditions noted are these: read-out: Drug uptake. The method in brief: (§5)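 CD1 mice received a single 10 mg/kg ip dose formulated in pure water. Brain (ng/g) and plasma (ng/mL) levels were measured at 0.5 and 2 h. Brain/plasma ratio assumed a brain tissue density of 1 g/mL.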

Data set [26] in a line: Drug uptake in CD1 mouse brain at 10 mg/kg, ip after 2 hrs. In kind it is ADME, organism-based. Further details: dose 10 mg/kg, route intraperitoneal. The conditions noted are these: read-out: Drug uptake. The method in brief:
as §5

Data set [27] is described as follows: Plasma concentration in CD1 mouse at 10 mg/kg, ip after 0.5 hrs. In kind it is ADME, organism-based. Details: dose 10 mg/kg, route intraperitoneal. In a few lines: as §5
A short description of data set [28]: Plasma concentration in CD1 mouse at 10 mg/kg, ip after 2 hrs. In kind it is ADME, organism-based. Details: dose 10 mg/kg, route intraperitoneal. The method in brief: as §5
In data set [29] the test system is Nucleic Acid. Nature of the data set: Ratio of drug uptake from brain to plasma in CD1 mouse at 10 mg/kg, ip after 0.5 hrs. In kind it is ADME, organism-based. Details: dose 10 mg/kg, route intraperitoneal.
The test system of data set [30] is Nucleic Acid. Nature of the data set: Ratio of drug uptake from brain to plasma in CD1 mouse at 10 mg/kg, ip after 2 hrs. In kind it is ADME, organism-based. Further details: dose 10 mg/kg, route intraperitoneal.
For data set [31], the system named is Mus musculus. Briefly: Antipsychotic activity in C57BL/6J mouse assessed as reduction of amphetamine-induced locomotor activity administered ip 15 mins prior to amphetamine challenge measured for 105 mins by open field test relative to vehicle-treated control. In kind it is functional, organism-based.
Data set [32] can be described thus: Plasma protein binding in human at 10 uM. In kind it is ADME, cell-free. In a few lines:
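Human plasma protein binding determined at 10 µM compound, expressed as % bound.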

Data set [33] is filed under the species Homo sapiens. Briefly: Selectivity ratio of EC50 for human 5-HT2B receptor to EC50 for human 5HT2C receptor.

Activity calls are given as the source filed them. The rule behind the calls is not given here.

T3 sequence (P41595 whole entry): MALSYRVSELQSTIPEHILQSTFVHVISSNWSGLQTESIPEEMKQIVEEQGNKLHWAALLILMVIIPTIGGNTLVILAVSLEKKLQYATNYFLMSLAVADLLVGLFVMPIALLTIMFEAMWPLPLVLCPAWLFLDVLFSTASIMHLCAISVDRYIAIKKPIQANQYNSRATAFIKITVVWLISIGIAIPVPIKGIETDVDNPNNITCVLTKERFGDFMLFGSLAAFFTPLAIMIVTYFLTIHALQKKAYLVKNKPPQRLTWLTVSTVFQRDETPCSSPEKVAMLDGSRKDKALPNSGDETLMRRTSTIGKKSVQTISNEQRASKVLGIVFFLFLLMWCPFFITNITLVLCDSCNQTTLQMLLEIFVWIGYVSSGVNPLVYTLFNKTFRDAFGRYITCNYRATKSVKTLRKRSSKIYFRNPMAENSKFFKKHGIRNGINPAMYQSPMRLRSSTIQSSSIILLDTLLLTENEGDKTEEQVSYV
Sequence of 5-hydroxytryptamine receptor 2A (P28223 whole entry): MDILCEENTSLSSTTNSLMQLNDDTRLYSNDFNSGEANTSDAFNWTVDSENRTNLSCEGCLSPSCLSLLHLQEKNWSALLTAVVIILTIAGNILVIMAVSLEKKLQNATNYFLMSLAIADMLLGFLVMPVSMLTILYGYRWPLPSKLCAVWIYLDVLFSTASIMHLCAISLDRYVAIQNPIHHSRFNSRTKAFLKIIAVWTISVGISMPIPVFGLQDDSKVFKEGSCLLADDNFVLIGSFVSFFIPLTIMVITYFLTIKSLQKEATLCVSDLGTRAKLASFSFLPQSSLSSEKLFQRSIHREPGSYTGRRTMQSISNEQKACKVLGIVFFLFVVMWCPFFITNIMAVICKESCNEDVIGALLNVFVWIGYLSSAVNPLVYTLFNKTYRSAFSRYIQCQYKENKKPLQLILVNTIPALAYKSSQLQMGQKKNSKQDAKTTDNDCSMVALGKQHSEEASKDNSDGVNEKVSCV
Sequence of CYP2D6 (P10635 whole entry): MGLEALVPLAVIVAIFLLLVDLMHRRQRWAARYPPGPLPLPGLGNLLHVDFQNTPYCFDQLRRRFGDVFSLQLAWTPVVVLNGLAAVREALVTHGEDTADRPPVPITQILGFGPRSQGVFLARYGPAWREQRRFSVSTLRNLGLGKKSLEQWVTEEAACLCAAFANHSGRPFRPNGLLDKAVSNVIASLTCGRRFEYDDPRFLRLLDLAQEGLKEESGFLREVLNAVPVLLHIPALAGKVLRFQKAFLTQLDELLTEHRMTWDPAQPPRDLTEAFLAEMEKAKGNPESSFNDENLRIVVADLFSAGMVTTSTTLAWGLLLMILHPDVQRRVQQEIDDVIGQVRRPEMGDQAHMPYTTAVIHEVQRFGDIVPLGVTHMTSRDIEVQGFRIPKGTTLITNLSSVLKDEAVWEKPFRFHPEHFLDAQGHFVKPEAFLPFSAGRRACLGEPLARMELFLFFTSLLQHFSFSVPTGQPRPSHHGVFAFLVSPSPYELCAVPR
Sequence of CYP2C19 (P33261 whole entry): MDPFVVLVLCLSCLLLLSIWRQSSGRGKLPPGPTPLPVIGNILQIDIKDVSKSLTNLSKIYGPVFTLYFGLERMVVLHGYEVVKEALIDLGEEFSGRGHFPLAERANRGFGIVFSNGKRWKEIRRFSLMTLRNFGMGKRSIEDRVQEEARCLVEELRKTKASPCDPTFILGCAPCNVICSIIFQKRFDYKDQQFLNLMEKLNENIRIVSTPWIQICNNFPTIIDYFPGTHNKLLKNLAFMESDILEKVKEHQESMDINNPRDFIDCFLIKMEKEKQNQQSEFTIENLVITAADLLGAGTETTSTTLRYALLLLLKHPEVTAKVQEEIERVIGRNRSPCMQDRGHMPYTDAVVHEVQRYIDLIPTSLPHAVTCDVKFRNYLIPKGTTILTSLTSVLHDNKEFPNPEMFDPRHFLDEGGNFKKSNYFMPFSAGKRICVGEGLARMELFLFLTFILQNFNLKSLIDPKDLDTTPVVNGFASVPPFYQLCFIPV
Sequence of Voltage-gated inwardly rectifying potassium channel KCNH2 (Q12809 whole entry): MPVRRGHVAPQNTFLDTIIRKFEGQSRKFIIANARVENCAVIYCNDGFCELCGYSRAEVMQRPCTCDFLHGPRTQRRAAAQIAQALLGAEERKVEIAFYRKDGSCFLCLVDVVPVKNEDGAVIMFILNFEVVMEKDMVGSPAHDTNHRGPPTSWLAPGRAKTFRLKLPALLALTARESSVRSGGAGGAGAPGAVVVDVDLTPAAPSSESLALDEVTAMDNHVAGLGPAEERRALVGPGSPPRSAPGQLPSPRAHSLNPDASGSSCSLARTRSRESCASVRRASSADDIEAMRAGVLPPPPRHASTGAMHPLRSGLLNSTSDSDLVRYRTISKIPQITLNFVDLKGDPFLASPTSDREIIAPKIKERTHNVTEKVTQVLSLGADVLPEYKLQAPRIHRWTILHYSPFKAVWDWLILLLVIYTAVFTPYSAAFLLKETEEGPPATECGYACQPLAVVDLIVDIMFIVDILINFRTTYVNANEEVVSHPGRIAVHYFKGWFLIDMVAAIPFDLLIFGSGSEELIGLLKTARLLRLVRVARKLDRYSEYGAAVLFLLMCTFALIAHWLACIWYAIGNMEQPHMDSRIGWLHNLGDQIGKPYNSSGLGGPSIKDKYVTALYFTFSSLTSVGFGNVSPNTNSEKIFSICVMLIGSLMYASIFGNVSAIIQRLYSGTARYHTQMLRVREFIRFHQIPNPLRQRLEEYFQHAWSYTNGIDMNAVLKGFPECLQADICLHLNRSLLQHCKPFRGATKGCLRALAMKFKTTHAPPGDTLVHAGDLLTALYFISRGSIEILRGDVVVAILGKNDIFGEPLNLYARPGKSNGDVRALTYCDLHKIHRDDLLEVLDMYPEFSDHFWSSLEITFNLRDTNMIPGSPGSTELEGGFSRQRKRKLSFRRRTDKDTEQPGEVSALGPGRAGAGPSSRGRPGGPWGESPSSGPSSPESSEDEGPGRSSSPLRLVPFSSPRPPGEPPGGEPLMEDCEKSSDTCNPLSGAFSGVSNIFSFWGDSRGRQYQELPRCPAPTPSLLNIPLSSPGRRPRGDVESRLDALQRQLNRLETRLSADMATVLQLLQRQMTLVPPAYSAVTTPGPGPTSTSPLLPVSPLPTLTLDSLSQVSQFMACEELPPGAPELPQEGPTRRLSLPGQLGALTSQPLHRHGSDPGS
Sequence of CYP2C9 (P11712 whole entry): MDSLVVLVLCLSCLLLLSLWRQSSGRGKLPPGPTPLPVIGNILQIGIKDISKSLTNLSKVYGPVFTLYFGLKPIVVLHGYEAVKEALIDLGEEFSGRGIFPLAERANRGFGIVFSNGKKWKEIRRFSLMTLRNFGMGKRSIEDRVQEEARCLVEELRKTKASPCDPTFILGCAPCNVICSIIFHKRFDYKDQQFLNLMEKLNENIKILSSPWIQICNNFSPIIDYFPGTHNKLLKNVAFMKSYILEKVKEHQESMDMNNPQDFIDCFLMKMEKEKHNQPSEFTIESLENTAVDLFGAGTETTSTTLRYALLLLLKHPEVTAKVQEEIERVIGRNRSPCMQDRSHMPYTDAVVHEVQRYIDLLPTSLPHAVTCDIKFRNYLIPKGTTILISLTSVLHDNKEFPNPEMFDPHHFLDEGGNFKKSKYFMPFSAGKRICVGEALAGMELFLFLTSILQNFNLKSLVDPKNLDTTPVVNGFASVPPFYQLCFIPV

What is called EC50 is the midpoint of the concentration-response curve. Usually Emax stands for the size of the effect at its maximum, as opposed to the concentration needed. What is called inhibition is the share of the control response that was lost under treatment. One may read the IC50 as the concentration needed to halve the response being measured. A higher IC50 goes with a need for much substance. `C=C(F)COc1ccc(Cl)cc1[C@H]1C[C@@H]1CN.Cl`: the EC50 came to 0.133 µM in data set [1] and 1.69 µM in data set [3]. The Emax in data set [2] worked out at 81%; in data set [4] it was 27%. For the same compound, in data set [5], the outcome was inactive. Further, the permeability in data set [6] came to 38.3 ×10⁻⁶ cm/s; in data set [7] it was 10.8 ×10⁻⁶ cm/s. Moreover, the Ratio in [8] is recorded as 3.5. In addition, the Stability amounted to 80% in data set [9] and 62% in data set [10]. For the same compound, the inhibition at 10 µM was found to be 27% in [11]; 80% in data set [12]; 51% in data set [13]; 33% in [14]; 77% in [15]. In data set [16], this compound registered an IC50 of 3.98 µM. Further, the Activity entry in data set [17], in [18], in data set [19], in data set [20], in [21] and in [22] was “Non-toxic” in each case. Moreover, the Activity entry in data set [23] was “Non-toxic”; in data set [24], “Non-toxic”; in data set [31], “Dose-dependent effect”. Further, the concentration at 0.5 h in data set [25] was 17500 ng/g; in [27], 1440 ng/mL. Also, the concentration at 2 h in data set [26] turned out to be 14700 ng/g; in [28], 903 ng/mL. For the same compound, the results for the BPR in [29] and in data set [30] were 12.1 and 16.2, respectively. In data set [32], this compound yielded a PPB of 68%.

Turning to `CCCOc1ccc(Cl)cc1[C@H]1C[C@@H]1CN`, the EC50 in [1] was determined as 0.103 µM; in [3], 3.44 µM. For the same compound, the Emax in data set [2] came to 72%; in [4], 25%. Moreover, the result in [5] was inactive. Besides, the Ratio EC50 in data set [33] turned out to be 33.
